From ChEMBL document CHEMBL1135803, “Design, synthesis, and preliminary pharmacological evaluation of N-acyl-3-aminoglutarimides as broad-spectrum chemokine inhibitors in vitro and anti-inflammatory agents in vivo” (2002)
Activity calls are given as the source filed them. No cut-off for these calls is given here. Peptide text beside a SMILES is read from it.

Test system: THP-1
Assay: Effective dose against monocyte chemoattractant protein-1(MCP-1) induced leukocyte migration of THP-1 cells at 100 uM conc.; Inactive
Assay type: functional, cell-based
Conditions: Homo sapiens
Procedure, shortened: (§1)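 Trans-well microtiter migration of human myelomonocytic THP-1 cells toward 25 ng/mL MCP-1 in Gey's balanced salt solution with 1 mg/mL endotoxin-free BSA, no fetal calf serum, 2 h at 37 °C. Compound is in both compartments, DMSO 1% final, tested up to 100 μM. Migrated cells are counted by MTT as % of vehicle-only migration. ED50 is the concentration giving 50% reduction; triplicate determinations.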

Row | SMILES | NA
1 | CC(C)[C@H](NC(=O)[C@@H](N)Cc1c[nH]c2ccccc12)C(=O)N[C@@H](CCCN=C(N)N)C(=O)O (H-Trp-Val-Arg-OH) | inactive
2 | CC(C)[C@H](NC(=O)[C@@H](N)Cc1c[nH]c2ccccc12)C(=O)NCC(=O)O (H-Trp-Val-Gly-OH) | inactive
3 | CC(C)[C@H](NC(=O)CN)C(=O)N[C@@H](CCC(N)=O)C(=O)O (H-Gly-Val-Gln-OH) | inactive
4 | CC(C)[C@H](NC(=O)[C@H](CCC(N)=O)NC(=O)[C@@H](N)Cc1c[nH]c2ccccc12)C(=O)O (H-Trp-Gln-Val-OH) | inactive
5 | CC(C)[C@H](N)C(=O)N[C@@H](Cc1c[nH]c2ccccc12)C(=O)N[C@@H](CCC(N)=O)C(=O)O (H-Val-Trp-Gln-OH) | inactive

Test system: THP-1
Assay: Effective dose against monocyte chemoattractant protein-1(MCP-1) induced leukocyte migration of THP-1 cells
Assay type: functional
Conditions: Homo sapiens, read-out: ED50 (the source's name)
Procedure, shortened: as §1

Row | EC50 [µM] | SMILES
6 | 8 | CC[C@H](C)[C@H](NC(=O)[C@@H](N)CCC(=O)O)C(=O)N[C@@H](CS)C(=O)N[C@@H](C)C(=O)N[C@@H](CC(=O)O)C(=O)N1CCC[C@H]1C(=O)N[C@@H](CCCCN)C(=O)N[C@@H](CCC(N)=O)C(=O)N[C@@H](CCCCN)C(=O)N[C@@H](Cc1c[nH]c2ccccc12)C(=O)N[C@H](C(=O)N[C@@H](CCC(N)=O)C(=O)O)C(C)C (H-EICADPKQKWVQ-OH)
7 | 0.66 | CCCC(CCC)C(=O)N[C@H]1CCC(=O)NC1=O
8 | > 100 | NC(=O)CC[C@H](NC(=O)c1ccccc1)C(=O)O
9 | 15 | C=CCCCCCCCCC(=O)N[C@@H](CCC(N)=O)C(N)=O
10 | > 100 | NC(=O)CC[C@H](NC(=O)c1ccccc1)C(N)=O
11 | > 100 | O=C1CC[C@H](NC(=O)c2ccccc2)C(=O)N1
12 | > 100 | CC(C)[C@H](NC(=O)[C@@H](N)Cc1c[nH]c2ccccc12)C(=O)N[C@@H](CC(N)=O)C(=O)O (H-Trp-Val-Asn-OH)
13 | > 100 | CC(C)[C@H](N)C(=O)N[C@H](C(=O)N[C@@H](CCC(N)=O)C(=O)O)C(C)C (H-Val-Val-Gln-OH)
14 | 0.01 | CCCCCCCCC(=O)N[C@H]1CCC(=O)NC1=O
15 | 12 | NCCCC[C@H](NC(=O)[C@H](CCC(N)=O)NC(=O)[C@@H](N)CCCCN)C(=O)O
16 | > 100 | CC(C)(C)OC(=O)N[C@@H](CCC(N)=O)C(=O)NCc1ccccc1
17 | 0.02 | CCCCCCC(=O)N[C@H]1CCC(=O)NC1=O
18 | 45 | CC(C)(C)OC(=O)N[C@@H](CCC(N)=O)C(N)=O
19 | 0.01 | CCCCCCCCCCC(=O)N[C@H]1CCC(=O)NC1=O
20 | 0.033 | CCCCC(=O)N[C@H]1CCC(=O)NC1=O
21 | 8 | CC(C)[C@H](NC(=O)[C@H](Cc1c[nH]c2ccccc12)NC(=O)[C@H](CCCCN)NC(=O)[C@H](CCC(N)=O)NC(=O)[C@H](CCCCN)NC(=O)[C@@H]1CCCN1C(=O)[C@H](CC(=O)O)NC(=O)[C@H](C)NC(=O)[C@@H](N)CS)C(=O)N[C@@H](CCC(N)=O)C(=O)O (H-CADPKQKWVQ-OH)
22 | 40 | C=CCCCCCCCCC(=O)N[C@@H](CCC(N)=O)C(=O)NCc1ccccc1
23 | 6 | CC(C)[C@H](NC(=O)[C@H](Cc1c[nH]c2ccccc12)NC(=O)[C@H](CCCCN)NC(=O)[C@H](CCC(N)=O)NC(=O)[C@@H](N)CCCCN)C(=O)N[C@@H](CCC(N)=O)C(=O)O (H-KQKWVQ-OH)
24 | 0.066 | O=C(O)CCCCCCCCC(=O)N[C@H]1CCC(=O)NC1=O
25 | 50 | CC[C@H](C)[C@H](NC(=O)[C@@H](N)CCC(=O)O)C(=O)N[C@@H](CS)C(=O)N[C@@H](C)C(=O)N[C@@H](CC(=O)O)C(=O)N1CCC[C@H]1C(=O)O (H-EICADP-OH)
26 | 0.033 | C=CCCCCCCCCC(=O)N[C@H]1CCC(=O)N(C)C1=O
27 | 0.1 | C=CCCCCCCCCC(=O)N[C@H]1CCCNC1=O
28 | > 100 | NC(=O)CC[C@H](NC(=O)c1ccccc1)C(=O)NCc1ccccc1

Row | SMILES | EC50 [µM]
29 | CC(C)[C@H](NC(=O)[C@@H](N)Cc1ccc(O)cc1)C(=O)N[C@@H](CCC(N)=O)C(=O)O (H-Tyr-Val-Gln-OH) | 25
